Test results as given in the EternaBench riboswitch data.

Tested on: MS2 coat protein
Test: apparent Kd, MS2 coat protein; higher = weaker binding; RNA-MaP array; FMN 200 µM where present
Outline: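 Designs were transcribed by stalled E. coli RNA polymerase on Illumina sequencing-chip clusters. They were titrated with SNAP-549-labelled MS2 coat protein from 0.7 or 1.5 nM, doubling to 3 µM, in 100 mM Tris-HCl pH 7.5, 80 mM KCl, 4 mM MgCl2, BSA, DTT, yeast tRNA and Tween-20, without and then with constant ligand. The apparent Kd is the median of filtered per-cluster fits after normalisation of green signal to red-channel RNA signal and control-cluster median Fmax.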

[1] = designed as: OFF switch for flavin mononucleotide, no ligand
[2] = ligand present: flavin mononucleotide, designed as: OFF switch for flavin mononucleotide
[3] = designed as: ON switch for flavin mononucleotide, no ligand
[4] = ligand present: flavin mononucleotide, designed as: ON switch for flavin mononucleotide

Row | Sequence | apparent Kd [1] | apparent Kd [2] | apparent Kd [3] | apparent Kd [4]
1 | AGCUAGUCAGGAUAUACGUACAUGUCAUUAGACGUGAAGGGACAUGAGGAUCACCCAUGUAGAAGGGACUAGCU | 37.6 nM | 139 nM |  | 
2 | UCGACCGGAGGAUAUCACGUAAAGUACAUGAGGAUCACCCAUGUGUGAUGACUCGAGUCGUGAGAAGGCCGAUAUG | 76.4 nM | 172 nM |  | 
3 | UUGGUUGUCGUAGGAUAUGGAGGAGAUUCCUACAUGAGGAUCACCCAUGUUCGCAUGGAAGAAGGCCAGAAGGACGAUGACCAU |  |  | 80.5 nM | 62 nM
4 | UUCCUGUCAGGAUAUGACUAGAUGCACGUUAGUGUGUUUACUUAGAAGGGACAUGAGGAUCACCCAUGUAUUCC | 26.2 nM | 24.3 nM |  | 
5 | GCACUGGAUGUAGGAUAUCAGGACGAUAAGUCCUGAGAAGGACAUGAGGAUCACCCAUGUCUCAUAAACCAGUGCUAUAAUAUA | 14.6 nM | 18.8 nM |  | 
6 | AACCGCGACCGGCCUGGCACGUCGAGAAGGGUACGUGACCUGCUUUACAUGAGGAUCACCCAUGUACAGGAUAUCGAAUAGCCG | 5.97 nM | 8.4 nM |  | 
7 | CGUGCGUAUGUGAGGAUAUGCUGGUCCUUGGAUCGGCAGAAGGCACAUGAGGAUCACCCAUGUGGUGUCGUACU | 238 nM | 32.4 nM |  | 
8 | UUGGACGUCGUAGGAUAUGUAGGAUAUUACUACAUGAGGAUCACCCAUGUUGACAUGGAAGAAGGACAGAAGGACGAUGUCCAU |  |  | 638 nM | 6.52 nM
9 | ACAUGAGGAUCACCCAUGUAGAAUGAAGAAGGUGGAUACUUGUGACUCACCCAUGUACAUAGGACUAAGGAUAUUCUAAUAAUU |  |  | 25.1 nM | 23 nM
10 | UGAGACCUCACAGGAUAUGCUGGACUUUGUCCAGCAGAAGGGUGAAAACAUGAGGAUCACCCAUGUAUGGUCUCCAAAUUUAAU |  |  | 164 nM | 12.7 nM
11 | GUCGGAUGUAUAGGAUAUCGACUGGAUAACAGUCGAGAAGGAUACAUGAGGAUCACCCAUGUAAUAAUAAUAAUAAUAACCGAC | 12.8 nM | 24.6 nM |  | 
12 | AAAUUGACGGGACAUGAGGAUCACCCAUGUGCUAGCCGGACCAGAAGGGCAGCCGGCACGUGGUUGCAGGAUAUGGCCGUCGCA |  |  | 154 nM | 151 nM
13 | GGUGGACAUGAGGAUCACCCAUGUGAGGAUAUCGGCUGGUACGUGUUGGCUGGCAUCUCGAGAAGGCACAUCGU | 56.2 nM | 135 nM |  | 
14 | GUGGUACAUGAGGAUCACCCAUGUCAGGAUAUCGUGUGUUUUUUUUCGGCCGCGCGUGCGAGAAGGGACGUCUU | 19.6 nM | 19.4 nM |  | 
15 | UAUAUAUAGUAAGGAUAUGUAAUUAUUUUACAAACAGAAGGUACUGACAUGAGGAUCACCCAUGUUUUAGUGUGGGCAUGUAGA | 47.3 nM | 54.4 nM |  | 
16 | GACUUGUUAGGAUAUCUUACAUUUGCAUCAUAGUUACCAUUGGAGAAGGGACAUGAGGAUCACCCAUGUUUGGU | 40 nM | 39.8 nM |  | 
17 | UAAAAGCGAGGAUAUACAUGAGGAUCACCCAUGUGAAAGAAAAAUAAAAAAAAAAAAAGUAGAAGGCGCUAAAA | 62.1 nM | 58.4 nM |  | 
18 | UGAUAACAUGUAGGAUAUCCAGCAUUGACCAUCGGAGAAGGACAUGAGGAUCACCCAUGUACCGAUACAAUGGAAUAAGGGAAU | 15.5 nM | 17.9 nM |  | 
19 | ACACAUGAGGAUCACCCAUGUACUCGACACAUUCAUUGGGCACAGGAUAUACGGUGAAGUCUUUCGUAGAAGGGUGCUAGUGUG |  |  | 84 nM | 18.4 nM
20 | CUCAUGUCAGGAUAUCAGUAGUAAAAAAAUAAAAUUACUACUGAGAAGGGACAUGAGGAUCACCCAUGUCCGGG | 20.4 nM | 18.4 nM |  | 
21 | GAUGGACAUGAGGAUCACCCAUGUCAGGAUAUUGUUUGUGGCUAGUUUUGGUUACGGGCGAGAAGGGACUCGUC | 22.6 nM | 20.7 nM |  | 
